16 compounds from PubChem BioAssay can be followed below.

A short description of experiment [1]: Her2 expression decrease, cell viability multiplex – SKBR3 breast tumor cells, AlphaScreen, ATP viability, primary screen (AID 461;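 active = Her2 level under about 52% in both replicate screens, with viability over 70% of control, limit read from the data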;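 as to Her2 level: lower value means less Her2 protein in the cells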;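 as to viability: percent of carrier control wells set as 100% viability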). Particulars: SKBR3 Her2 protein level, 18-24 h, measured here: SKBR3 viability, ATP luminescence, at 10 µM.
Experiment [2] concerns the target Receptor tyrosine-protein kinase erbB-2 (Homo sapiens) (UniProt P04626). The experiment is described as above. Particulars: 18-24 h, at 10 µM, stronger effect = lower value.
The nature of experiment [3]: reduced viability of SK-BR-3 breast cancer cells – cell-based, 24 h, human, pilot screen (AID 572;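 active = viability at or below 10% of carrier control in both of two separate runs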;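 also: compound exposure lasted between 18 and 24 h rather than exactly 24 h; 100% = carrier-treated control wells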). The note with it: SK-BR-3 viability, CellTiter-Glo luminescence, at 10 µM, stronger effect = lower value.
A short description of experiment [4]: HUVEC growth inhibition – cell-based, human, primary screen (AID 575;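 active = viability at or below 30% in both replicate assays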;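 also: 100% = median of untreated cell wells with 0.1% DMSO on each plate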). Particulars: HUVEC proliferation, CellTiter-Glo luminescence, 72 h; at 10 µM; stronger effect = lower value. In short, it runs like this: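 Test system: primary human umbilical vein endothelial cells; medium: endothelial basal medium with 2% FBS plus growth supplements; dosing: 10 µM compound only; times: 72 h treatment at 37 °C; signal: CTG luminescence; read-out: % viability relative to median vehicle-well signal on each plate; control set: vehicle and MePR control wells; plate: 384-well, collagen-coated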

Experiment [5] can be described thus: H69AR cell proliferation blockers – human, duplicate replicates, primary screen (AID 580;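 active = viability at or under a set limit in both replicates, limit being median viability minus 3 SD, cut at about 48% in these data, passing the limit was not always enough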;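 also: 100% = mean luminescence of untreated wells and 0% = no signal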). The note with it: H69AR lung tumor cells viability, ATP luminescence, 72 h; at 10 µM; stronger effect = lower value.
Experiment [6] in a line: MRP1 drug-resistance reversers in H69AR cells – cell-based, doxorubicin co-treatment, pilot screen (AID 601;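 active = viability loss from added drug above about 55%, and viability with drug at most 40%, in both replicates, limit read from the data, passing the limit was not always enough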). The note with it: CellTiter-Glo, 72 h, at 10 µM; for differential viability (reversal): stronger effect = higher value.
A short description of experiment [7]: yeast transport mutant growth inhibition pilot in 384-well plates, post-Golgi transport modulator project (AID 636; in the data active = inhibition above about 31%). The note with it: absorbance 615 nm, about 18 h, stronger effect = higher value.
Experiment [8] in a line: growth suppression of yeast trafficking mutant, preliminary HTS, modulators of trafficking downstream of Golgi apparatus project, 1536-format plate, OD 615 nm (AID 637). The note with it: yeast transport mutant growth, absorbance 615 nm, 18 h; stronger effect = higher value.
Where [9] appears, read: H69AR cells + 2 uM doxorubicin, measured here: viability with 2 uM doxorubicin, stronger effect = lower value.
Where [10] appears, read: H69AR cells, compound alone cytotoxicity.

Activity calls are given as the source filed them. Rule as the data show it, unless noted: active = inhibition above about 30%; inactive = the rest.

Receptor tyrosine-protein kinase erbB-2 (Homo sapiens), sequence (P04626 whole entry, looked up): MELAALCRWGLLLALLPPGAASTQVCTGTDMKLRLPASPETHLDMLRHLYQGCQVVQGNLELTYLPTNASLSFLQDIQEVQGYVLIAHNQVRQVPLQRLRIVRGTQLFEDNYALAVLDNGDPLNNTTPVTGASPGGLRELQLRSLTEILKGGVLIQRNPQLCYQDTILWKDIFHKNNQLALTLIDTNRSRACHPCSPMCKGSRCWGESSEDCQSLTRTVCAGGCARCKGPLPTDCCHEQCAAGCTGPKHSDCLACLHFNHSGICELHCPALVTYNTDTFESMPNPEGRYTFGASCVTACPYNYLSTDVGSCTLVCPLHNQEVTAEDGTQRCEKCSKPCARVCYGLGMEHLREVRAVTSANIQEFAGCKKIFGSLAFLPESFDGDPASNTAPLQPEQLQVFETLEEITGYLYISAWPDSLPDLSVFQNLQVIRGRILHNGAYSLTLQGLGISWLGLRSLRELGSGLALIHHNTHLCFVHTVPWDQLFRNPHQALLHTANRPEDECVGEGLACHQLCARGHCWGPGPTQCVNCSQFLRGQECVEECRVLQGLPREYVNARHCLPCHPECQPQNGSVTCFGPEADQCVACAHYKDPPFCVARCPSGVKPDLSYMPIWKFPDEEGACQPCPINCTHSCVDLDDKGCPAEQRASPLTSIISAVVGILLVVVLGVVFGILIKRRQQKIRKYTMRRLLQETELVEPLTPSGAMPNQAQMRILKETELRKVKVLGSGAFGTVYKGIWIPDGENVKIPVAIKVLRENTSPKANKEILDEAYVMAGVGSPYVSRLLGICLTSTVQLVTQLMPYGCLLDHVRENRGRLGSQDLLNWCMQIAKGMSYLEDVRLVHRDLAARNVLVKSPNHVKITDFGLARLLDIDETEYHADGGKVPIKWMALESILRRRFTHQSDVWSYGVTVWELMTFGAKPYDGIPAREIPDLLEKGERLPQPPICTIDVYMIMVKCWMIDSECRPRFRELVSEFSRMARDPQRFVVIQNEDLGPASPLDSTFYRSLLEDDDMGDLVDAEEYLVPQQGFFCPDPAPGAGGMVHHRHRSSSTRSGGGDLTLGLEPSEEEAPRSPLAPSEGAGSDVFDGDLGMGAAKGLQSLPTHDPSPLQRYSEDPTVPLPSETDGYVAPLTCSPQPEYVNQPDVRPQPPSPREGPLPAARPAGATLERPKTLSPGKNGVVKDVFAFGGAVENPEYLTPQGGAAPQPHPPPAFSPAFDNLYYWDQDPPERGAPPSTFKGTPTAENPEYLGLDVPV

As to `COc1ccc2c(c1)cc(C(=O)O)n2C`, the viability in experiment [1] is 92.5%; in experiment [3] it was 92.5% (inactive); in experiment [4], 102% (inactive); in experiment [5], 98.7% (inactive); in experiment [6] (setting [9]) it was 89.9%; in experiment [6] (setting [10]), 98.7%. For the same compound, the Her2 level in experiment [2] was 73% (inactive). The differential viability (reversal) in experiment [6] (H69AR cells + 2 uM doxorubicin) is 8.84% (inactive). Besides, the inhibition in experiment [7] is -5.39% (inactive); in experiment [8], -5.67% (inactive).
In the case of `CCCNS(=O)(=O)c1ccc(OCC(=O)NCc2ccco2)cc1`, the viability in experiment [1] is 93.5%; in experiment [3] it was 93.5% (inactive); in experiment [4], 91.3% (inactive); in experiment [5] it was 83.7% (inactive); in experiment [6] (setting [9]) it was 87.2%; in experiment [6] (setting [10]) it was 83.7%. Also, the Her2 level in experiment [2] was 120% (inactive). Moreover, the differential viability (reversal) in experiment [6] (H69AR cells + 2 uM doxorubicin) is -3.46% (inactive). Also, the inhibition in experiment [7] was 1.6% (inactive); in experiment [8] it was -3.65% (inactive).
Consider `CC(C)CCn1c(N)c(S(=O)(=O)c2cccs2)c2nc3ccccc3nc21`, for which the viability in experiment [1] was 171%; in experiment [3] it was 171% (inactive); in experiment [4], 49.8% (inactive); in experiment [5], 42.9% (active); in experiment [6] (setting [9]) it was 57.7%; in experiment [6] (setting [10]), 42.9%. The Her2 level in experiment [2] was 43% (active). Besides, the differential viability (reversal) in experiment [6] (H69AR cells + 2 uM doxorubicin) is -14.9% (inactive). Moreover, the inhibition in experiment [7] was -3.95% (inactive); in experiment [8] it was -3.17% (inactive).
In the case of `C=CCSC1=C(C#N)C(c2ccccc2)CC(=O)N1` (stereo not given), the viability in experiment [1] is 106%; in experiment [3], 106% (inactive); in experiment [4], 114% (inactive); in experiment [5], 104% (inactive); in experiment [6] (setting [9]) it was 97.4%; in experiment [6] (setting [10]) it was 104%. In experiment [2], the Her2 level was 93.5% (inactive). Besides, in experiment [6] (H69AR cells + 2 uM doxorubicin), the differential viability (reversal) is 6.72% (inactive). The inhibition in experiment [7] was -1.87% (inactive); in experiment [8] it was -4.35% (inactive).
As for `O=C(CCN1C(=O)COc2ccccc21)NCCN1CCN(c2cccc(Cl)c2)CC1`, the viability is 94.5% in experiment [1]; 94.5% (inactive) in experiment [3]; 90.9% (inactive) in experiment [4]; 83.8% (inactive) in experiment [5]; 95.1% in experiment [6] (setting [9]); 83.8% in experiment [6] (setting [10]). In addition, the Her2 level in experiment [2] is 84% (inactive). Besides, in experiment [6] (H69AR cells + 2 uM doxorubicin), the differential viability (reversal) is -11.3% (inactive). Besides, the inhibition was -1.04% (inactive) in experiment [7] and -3.33% (inactive) in experiment [8].
Take `Cc1ccc(-n2ncc3c(=O)n(CC(=O)NC4CCCCC4)cnc32)cc1C`: the viability in experiment [1] is 105%; in experiment [3], 105% (inactive); in experiment [4] it was 92.7% (inactive); in experiment [5], 87.4% (inactive); in experiment [6] (setting [9]), 85.8%; in experiment [6] (setting [10]), 87.4%. The Her2 level in experiment [2] was 108% (inactive). In addition, the differential viability (reversal) in experiment [6] (H69AR cells + 2 uM doxorubicin) was 1.56% (inactive). Besides, the inhibition in experiment [7] was -3.68% (inactive); in experiment [8], -1.13% (inactive).
Regarding `Cc1cc(=O)oc2cc(OCC(=O)OCc3nnc(-c4ccccc4)o3)ccc12`, the viability was 106% in experiment [1]; 106% (inactive) in experiment [3]; 84.1% (inactive) in experiment [4]; 94.9% (inactive) in experiment [5]; 91.9% in experiment [6] (setting [9]); 94.9% in experiment [6] (setting [10]). The Her2 level in experiment [2] was 92.5% (inactive). Moreover, the differential viability (reversal) in experiment [6] (H69AR cells + 2 uM doxorubicin) is 3.04% (inactive). In addition, the inhibition in experiment [7] is -6.18% (inactive); in experiment [8] it was -0.16% (inactive).
`COCCNC(=O)C(c1ccc(O)cc1)N(Cc1ccco1)C(=O)CCC(=O)Nc1nccs1` (stereo not given): the viability was 81.5% in experiment [1]; 81.5% (inactive) in experiment [3]; 104% (inactive) in experiment [4]; 99.5% (inactive) in experiment [5]; 88.3% in experiment [6] (setting [9]); 99.5% in experiment [6] (setting [10]). Moreover, in experiment [2], the Her2 level was 104% (inactive). In experiment [6] (H69AR cells + 2 uM doxorubicin), the differential viability (reversal) is 11.1% (inactive). For the same compound, the inhibition in experiment [7] was -0.81% (inactive); in experiment [8], -6.23% (inactive).
Regarding `Cc1ccc(/C=N/n2nnnc2N)o1`, the viability was 93% in experiment [1]; 93% (inactive) in experiment [3]; 111% (inactive) in experiment [4]; 95.1% (inactive) in experiment [5]; 84.5% in experiment [6] (setting [9]); 95.1% in experiment [6] (setting [10]). Further, the Her2 level in experiment [2] is 88% (inactive). The differential viability (reversal) in experiment [6] (H69AR cells + 2 uM doxorubicin) is 10.6% (inactive). For the same compound, the inhibition was -8.38% (inactive) in experiment [7] and -10.5% (inactive) in experiment [8].
Take `CCOC(=O)N1CCN(CC(=O)c2c(C)[nH]c3ccccc23)CC1`: the viability in experiment [1] was 94%; in experiment [3], 94% (inactive); in experiment [4], 79.9% (inactive); in experiment [5], 75.2% (inactive); in experiment [6] (setting [9]) it was 83.1%; in experiment [6] (setting [10]) it was 75.2%. Moreover, the Her2 level in experiment [2] is 98% (inactive). The differential viability (reversal) in experiment [6] (H69AR cells + 2 uM doxorubicin) is -7.93% (inactive). The results for the inhibition in experiment [7] and in experiment [8] were -5.41% (inactive) and -3.93% (inactive), respectively.
On to `O=C(Cn1nnc(-c2cccs2)n1)OC1CCCCC1`, for which the viability in experiment [1] was 94.5%; in experiment [3], 94.5% (inactive); in experiment [4] it was 81.7% (inactive); in experiment [5], 110% (inactive); in experiment [6] (setting [9]) it was 93.3%; in experiment [6] (setting [10]), 110%. The Her2 level in experiment [2] was 104% (inactive). For the same compound, the differential viability (reversal) in experiment [6] (H69AR cells + 2 uM doxorubicin) is 16.9% (inactive). Moreover, the inhibition was -4.93% (inactive) in experiment [7] and -3.39% (inactive) in experiment [8].
In the case of `CCC1CCCN1Cn1cnc2c([nH]c3ccc(OC)cc32)c1=O` (stereo not given), the viability in experiment [1] was 104%; in experiment [3] it was 104% (inactive); in experiment [4] it was 111% (inactive); in experiment [5], 91.3% (inactive); in experiment [6] (setting [9]), 89.9%; in experiment [6] (setting [10]) it was 91.3%. The Her2 level in experiment [2] is 90% (inactive). For the same compound, in experiment [6] (H69AR cells + 2 uM doxorubicin), the differential viability (reversal) is 1.38% (inactive). Moreover, the inhibition in experiment [7] is -5.6% (inactive); in experiment [8], 2.42% (inactive).
Turning to `O=C(NCCCN1CCN(CCCNC(=O)c2ccc(F)cc2)CC1)c1ccc(F)cc1`, the viability in experiment [1] is 92.5%; in experiment [3], 92.5% (inactive); in experiment [4] it was 89.9% (inactive); in experiment [5], 94.6% (inactive); in experiment [6] (setting [9]), 90%; in experiment [6] (setting [10]), 94.6%. Moreover, the Her2 level in experiment [2] is 98% (inactive). Also, in experiment [6] (H69AR cells + 2 uM doxorubicin), the differential viability (reversal) was 4.58% (inactive). In addition, the inhibition in experiment [7] was -4.67% (inactive); in experiment [8] it was 0.81% (inactive).
As to `CCc1ccccc1NC(=O)CSc1ncn[nH]1`, the viability in experiment [1] was 101%; in experiment [3], 101% (inactive); in experiment [4], 97.9% (inactive); in experiment [5] it was 103% (inactive); in experiment [6] (setting [9]), 94%; in experiment [6] (setting [10]), 103%. In addition, in experiment [2], the Her2 level was 124% (inactive). For the same compound, in experiment [6] (H69AR cells + 2 uM doxorubicin), the differential viability (reversal) was 8.47% (inactive). Moreover, the inhibition is -1.82% (inactive) in experiment [7] and -6.33% (inactive) in experiment [8].
`N/C(=N/O)c1nc(N2CCCC2)nc(N(c2ccccc2)c2ccccc2)n1`: the viability was 108% in experiment [1]; 108% (inactive) in experiment [3]; 75.9% (inactive) in experiment [4]; 65.2% (inactive) in experiment [5]; 59.4% in experiment [6] (setting [9]); 65.2% in experiment [6] (setting [10]). Moreover, in experiment [2], the Her2 level is 93.5% (inactive). Moreover, in experiment [6] (H69AR cells + 2 uM doxorubicin), the differential viability (reversal) was 5.79% (inactive). For the same compound, the values for the inhibition in experiment [7] and in experiment [8] were -6.62% (inactive) and 3.17% (inactive), respectively.
Regarding `COc1ccc(OC)c(S(=O)(=O)NCCC2=CCCCC2)c1`, the viability in experiment [1] is 77%; in experiment [3] it was 77% (inactive); in experiment [4] it was 106% (inactive); in experiment [5], 96.6% (inactive); in experiment [6] (setting [9]), 102%; in experiment [6] (setting [10]) it was 96.6%. The Her2 level in experiment [2] is 87.5% (inactive). The differential viability (reversal) in experiment [6] (H69AR cells + 2 uM doxorubicin) was -5.82% (inactive). Also, the inhibition in experiment [7] is -6.89% (inactive); in experiment [8], -3.77% (inactive).
